ABCB1 block = blocks JC-1 efflux by human ABCB1 transporter; P08183; inhibition, % at 6.6 µM; hit rate 0.067% among 190,000; CCRF-Adr cells, flow cytometry; in the data active = inhibition above about 40%;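 also: 0% = vehicle and 100% = reference inhibitor; higher value means more JC-1 retained so stronger ABCB1 efflux block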
Efflux pump mplx = inhibitors of Candida antifungal efflux pumps expressed in yeast | S. cerevisiae Candida pump triplex, Nile Red efflux | inhibition, % at 10 µM | hit rate 0.44% among 330,000;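 active = plate passing quality check with inhibition over a set limit, or well fluorescence over plate mean plus 4 SD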;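 also: Nile Red retained in pooled yeast measured as flow cytometry median fluorescence; 0% = buffer negative control and 100% = Enniatin B positive control; higher means more Nile Red kept so more efflux inhibition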
ABCG2 inh = inhibitors of human ABCG2 transporter, ABCB1 counter-screen. Q9UNQ0. IgMXP3 cells, JC-1 efflux, flow cytometry. inhibition, % at 6.6 µM. hit rate 0.1% among 190,000;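 active = inhibition above 80%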;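 also: 0% = DMSO and 100% = nicardipine control wells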
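Test system: IgMXP3 (ABCG2) plus far-red-tagged CCRF-Adr (ABCB1) cells / Amount: 3 million cells/mL in well / Reagent: JC-1 transporter substrate / Timing: 10 min compound exposure, 25 °C / Signal: flow cytometry, 530 nm JC-1 signal / Read-out: percent efflux inhibition, scaled nicardipine 100% to DMSO 0% / Benchmarks: nicardipine as high control, DMSO as low control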
MEKK3 PB1 HTS = MEKK3-MEK5 PB1 interaction, increase or decrease. bead-based flow cytometry, Alexa488-MEK5 binding to MEKK3; actives lie on both sides; 0 = blocked by unlabeled MEK5, 100 = vehicle. hit rate 1.4% among 290,000. binding response (% of control), % at 10 µM. Q99759;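 active = binding response more than 3 SD above or below the average of its plate-row segment, actives on both sides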;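 also: Alexa488 bead fluorescence after subtracting the streptavidin-only scavenger bead signal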
MEKK2 mut-MEK5 = signal of MEK5 binding to mutant human MEKK2 PB1 domain; AID 1530; bead flow cytometry, Alexa488-MEK5 binding to MEKK2 mutant; percent response, % at 10 µM; hit rate 0.35% among 290,000; in the data active = percent response above about 24%, passing the limit was not always enough
MEKK2 WT-MEK5 = raises or lowers MEK5 binding to wildtype human MEKK2 PB1 domain; Q9Y2U5; bead flow cytometry, Alexa488-MEK5 binding to MEKK2 WT; actives lie on both sides; binding response (% of control), % at 10 µM; hit rate 1.1% among 290,000; AID 1531; in the data active = binding response below about 67% or above about 130%
Cmpd fluor yeast = counter-screen for efflux pump inhibitors: compound fluorescence; S. cerevisiae AD/pABC3, flow cytometry; fluorescence ratio to DMSO, % at 10 µM; shares compounds with Efflux pump mplx; AID 588517; hit rate 4% among 1,700;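 active = fluorescence ratio to DMSO above its plate's cutoff, the plate mean ratio plus 5 SD, cut at about 210% in these data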;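 also: unstained yeast with no Nile Red so the signal is compound autofluorescence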
CaMdr1 efflux inh = inhibitors of Candida albicans Mdr1 efflux pump. shares compounds with Efflux pump mplx. S. cerevisiae AD/CaMDR1, Nile Red efflux, flow cytometry. inhibition, % at 10 µM. hit rate 1% among 1,700; in the data active = inhibition above about 26%;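 also: 0% = DMSO vehicle and 100% = reference inhibitor; higher means more Nile Red retained so more efflux inhibition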
Cdr2 pump inh = Candida Cdr2 efflux pump inhibition. AID 588520. hit rate 4% among 1,700. Nile Red retention ratio vs DMSO, % at 10 µM. shares compounds with Efflux pump mplx. S. cerevisiae AD/CaCDR2, Nile Red retention, flow cytometry; in the data active = Nile Red retention ratio vs DMSO above about 190%;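 also: higher ratio means more blocking of Cdr2 efflux of the dye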
CaCdr1 efflux inh = blocks the Candida albicans Cdr1 efflux pump in yeast. shares compounds with Efflux pump mplx. S. cerevisiae AD/CaCDR1, Nile Red efflux, flow cytometry. inhibition, % at 10 µM. hit rate 1% among 1,700;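 active = inhibition above the screen-wide mean plus twice its standard deviation, cut at about 32% in these data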
Starred values were filed as active, the others as inactive; nt = not tested or not shown; ! = not active in a repeat. A selection: hits, their analogues and other compounds. The true share with any hit is near 2.5%.

SMILES	ABCB1 block	Efflux pump mplx	ABCG2 inh	MEKK3 PB1 HTS	MEKK2 mut-MEK5	MEKK2 WT-MEK5	Cmpd fluor yeast	CaMdr1 efflux inh	Cdr2 pump inh	CaCdr1 efflux inh
CC(C)CC[n+]1ccccc1/C=C/c1ccc(N(C)C)cc1	nt	4.0*	nt	102	-15	98	955*	4	102	2
O=C(c1cn(-c2ccccc2)nc1-c1ccc(F)cc1)N1CCOCC1	1	0	26	91	-2	92	nt	nt	nt	nt
Cc1ccc(C(=O)OCC(=O)NCC2COc3ccccc3O2)cc1 (centres undefined)	nt	0.9*	nt	nt	nt	nt	119	1	114	0
Cc1ccc(Nc2c([N+](=O)[O-])ccc3nonc23)cc1C	nt	0	nt	104	5	103	nt	nt	nt	nt
COc1ccc(-c2coc3cc(O[C@@H]4O[C@H](CO)[C@@H](O)[C@H](O)[C@H]4O)ccc3c2=O)cc1	nt	0	nt	nt	nt	nt	nt	nt	nt	nt
COc1cc(NC(=O)CCNS(=O)(=O)c2ccc3c(c2)CCC(=O)N3)cc(OC)c1	-2	13*	-3	93	-1	92	105	0	105	0
O=C(CCc1ccccc1)NC(=S)Nc1ccc(S(=O)(=O)N2CCOCC2)cc1	1	8.0*	10	101	-2	104	104	0	99	0
COc1ccc(CCC(=O)Nc2cc(S(=O)(=O)N3CCCCC3)ccc2N(C)C)cc1	nt	1.1*	nt	nt	nt	nt	103	0	93	0
CCCCCCCCn1ccc(=N)cc1	nt	0.8*	nt	101	3	98	97	0	108	0
CCOc1ccc(NC(=O)CCc2nnc3ccc(N4CCC5(CC4)OCCO5)nn23)cc1	nt	0	nt	96	0	101	nt	nt	nt	nt
O=C(Nc1nnc(-c2cccs2)s1)c1cccc(F)c1	-3	0	-1	96	-12	82	nt	nt	nt	nt
CCOc1ccc(/C=N/NC(=O)C2(O)c3ccccc3-c3ccccc32)cc1	1	0	-1	96	-1	100	nt	nt	nt	nt
Cc1ccc(-c2c3c([nH]c(=S)c2C#N)CCCC3)o1	0	0.6*	-2	96	-7	86	108	0	137	0
O=C(NCCCN1CCOCC1)C(=O)N/N=C/c1ccccc1O	nt	0.8*	nt	105	12	100	111	0	101	0
CCCCCc1nnc(NC(=O)Cn2cnc3ccccc3c2=O)s1	0	0	6	97	1	99	nt	nt	nt	nt
CC1=C(C(=O)Nc2ccccc2)C(c2cccc([N+](=O)[O-])c2)Nc2nc3ccccc3n21 (centres undefined)	0	1.4*	0	93	-7	91	109	0	109	0
COc1ccc(/C=C/C(=O)C23CC4CC(CC(C4)C2)C3)cc1CN1CCOCC1	0	0	2	105	-2	114	nt	nt	nt	nt
CCOC(=O)C1(Cc2ccc(OC)cc2)CCN(C(=O)c2cc3ccccc3[nH]2)CC1	1	0.5*	2	98	-44	96	92	0	110	0
CC(C)CNC(=O)COc1ccc(Sc2ccc(OCC(=O)NCC(C)C)cc2)cc1	0	0	8	103	-1	102	nt	nt	nt	nt
CC(/C=C/c1ccccc1)=N\Nc1nc(C)cc(C)n1	1	5.5*	2	92	-2	93	100	0	112	0
CCOc1ccc(/C=N/NC(=O)c2ccccc2O)cc1CN1CC2CC(C1)c1cccc(=O)n1C2 (centres undefined)	nt	0.8*	nt	nt	nt	nt	85	0	104	0
COc1ccccc1CNC(=O)C(=O)NCC1OCCN1S(=O)(=O)c1ccc(Br)cc1 (centres undefined)	nt	1	nt	100	0	100	110	0	110	0
COc1cc(/C=C2/CC/C(=C/c3ccc(O)c(OC)c3)C2=O)ccc1O	nt	0.5*	nt	101	5	89	116	0	100	0
c1ccc(Cn2nnc3c(NCC4CCCO4)nc(C4CC4)nc32)cc1 (centres undefined)	3	0	11	94	-13	92	nt	nt	nt	nt
CNC(=S)N/N=C1\C(=O)c2cccc3cccc1c23	0	0	-1	95	-3	99	nt	nt	nt	nt
SMILES	ABCB1 block	Efflux pump mplx	ABCG2 inh	MEKK3 PB1 HTS	MEKK2 mut-MEK5	MEKK2 WT-MEK5	Cmpd fluor yeast	CaMdr1 efflux inh	Cdr2 pump inh	CaCdr1 efflux inh
NC1=NC[C@@H](Cc2ccc(O)cc2)N1CCc1cccc2ccccc12	nt	0	nt	99	6	111	94	0	91	0
Cc1ccc(CNC(=O)CCCn2nc(C)c3c(C)n(-c4ccccc4)nc3c2=O)cc1	nt	0	nt	102	2	99	111	0	108	0
COc1cccc(C(C(=O)NC(C)(C)C)N(C(=O)CCC(=O)Nc2cc(C)on2)C2CC2)c1OC (centres undefined)	1	0	12	94	-3	96	97	0	100	0
O=C(NNC(=O)C1COc2ccccc2O1)c1cccc([N+](=O)[O-])c1 (centres undefined)	0	1.2*	11	96	-14	81	107	0	97	0
COc1ccc(CC(=O)O/N=C(\N)c2ccc(OC)cc2)cc1	nt	0	nt	85	-18	87	113	0	112	0
S=C(NCC1CCCO1)N1CCc2ccccc2C1 (centres undefined)	nt	0	nt	104	3	110	95	0	89	0
O=C(O)CC(C(=O)O)N1C(=O)/C(=C/c2ccc(-c3nc4ccccc4s3)o2)SC1=S (centres undefined)	-2	0	-10	nt	nt	nt	101	0	107	0
COc1ccccc1-c1nc(C#N)c(N2CCN(C(c3ccccc3)c3ccccc3)CC2)o1	1	0.5*	2	102	1	100	100	0	116	0
CCC(Sc1nc2cc(OC)c(OC)cc2c(=O)n1CCc1ccc(OC)c(OC)c1)C(=O)NCCOC (centres undefined)	1	1.3*	3	100	1	99	93	0	107	0
CCNc1nnc(SCC(=O)N2c3ccccc3NC(=O)CC2C)s1 (centres undefined)	nt	0	nt	nt	nt	nt	nt	nt	nt	nt
COc1ccc(CCNC(=O)CN(Cc2ccc(Cl)cc2)S(C)(=O)=O)cc1OC	nt	0	nt	111	14	109	nt	nt	nt	nt
CC(=O)OCCn1c2nc(=O)[nH]c(=O)c-2nc2cc(C)c(C)cc21	nt	0.7*	nt	112	-2	98	121	0	137	1
COc1ccc(S(=O)(=O)N2CCOC2CNC(=O)C(=O)NCc2ccc3c(c2)OCO3)cc1 (centres undefined)	nt	0	nt	101	1	98	98	0	102	0
O=C(CN1C(=O)COc2ccccc2C1=O)c1ccc2c(c1)OCCO2	nt	0	nt	103	1	102	nt	nt	nt	nt
O=C(C(Cl)Cl)N1CCN(Cc2ccccc2)CC1	0	16*	20	108	21	114	98	0	89	0
Cn1c(-c2ccccc2)cnc1SCC(=O)N1CCCc2ccccc21	1	15*	4	100	-1	96	108	0	116	0
